Data as given in ChEMBL document CHEMBL1156889, “Synthesis and biological evaluation of (phenylpiperazinyl-propyl)arylsulfonamides as selective 5-HT(2A) receptor antagonists” (Bioorg Med Chem, 2010).
pIC50: −log10 of the molar value.

Columns and labels:
[1] = molecular target: 5-hydroxytryptamine receptor 7 (Homo sapiens, UniProt P34969); experiment: Displacement of [3H]LSD from human recombinant 5HT7 receptor expressed in CHO cells; assay type: cell-based
In short: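 Membranes from stably transfected CHO cells. Reaction mix held 3 nM [3H]LSD and test compound in 50 mM Tris-HCl pH 7.4 with 10 mM MgCl2 and 0.5 mM EDTA, incubated 90 min at 27 °C. Stopped by rapid filtration on GF/C filters presoaked in 0.3% polyethylenimine, then scintillation counted. Methiothepin defined nonspecific binding. 7-8 concentrations were run in duplicate, and IC50 came from nonlinear regression of isotherms from three assays.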

[2] = molecular target: T1, 5-hydroxytryptamine receptor 2C (Homo sapiens, UniProt P28335); experiment: Displacement of [3H]mesulergine from human recombinant 5HT2C receptor expressed in CHO-K1 cells; assay type: cell-based
T1 sequence (P28335 whole entry): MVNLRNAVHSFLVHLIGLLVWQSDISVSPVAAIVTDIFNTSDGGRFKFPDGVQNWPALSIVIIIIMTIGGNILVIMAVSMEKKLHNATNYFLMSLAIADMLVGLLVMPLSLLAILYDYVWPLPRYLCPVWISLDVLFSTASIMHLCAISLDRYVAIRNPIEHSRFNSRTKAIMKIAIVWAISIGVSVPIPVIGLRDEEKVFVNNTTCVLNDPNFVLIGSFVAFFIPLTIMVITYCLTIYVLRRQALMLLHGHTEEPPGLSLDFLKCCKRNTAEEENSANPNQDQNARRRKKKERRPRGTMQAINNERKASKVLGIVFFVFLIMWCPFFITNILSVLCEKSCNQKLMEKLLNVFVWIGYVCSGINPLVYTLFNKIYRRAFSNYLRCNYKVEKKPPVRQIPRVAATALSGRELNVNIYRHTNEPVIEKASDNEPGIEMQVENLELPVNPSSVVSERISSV
In short: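 Frozen membranes from a stable cell line were incubated with 1 nM [3H]mesulergine and test compound in 50 mM Tris-HCl pH 7.7 containing 0.1% ascorbic acid and pargyline, 30 min at 37 °C. Mianserin defined nonspecific binding. Terminated by rapid filtration through GF/C filters presoaked in 1% BSA.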

[3] = molecular target: 5-hydroxytryptamine receptor 2A (Homo sapiens, UniProt P28223); experiment: Displacement of [3H]ketanserin from human recombinant 5HT2A receptor expressed in avCHO-K1 cells; assay type: cell-based, CHO-K1
In short: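 Used frozen membranes. [3H]ketanserin was at 1 nM, with mianserin defining nonspecific binding. Incubated 15 min at 37 °C in 50 mM Tris-HCl pH 7.4, then harvested on GF/C glass fiber filters presoaked in 0.05% Brij.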

[4] = species on record: Homo sapiens; experiment: Selectivity for human recombinant 5HT2A receptor over human recombinant 5HT7 receptor
[5] = molecular target: Serotonin 2 receptors; 5-HT2a & 5-HT2c (Homo sapiens) (UniProt P28223+P28335); experiment: Selectivity for human recombinant 5HT2A receptor over human recombinant 5HT2C receptor
Chain of Serotonin 2 receptors; 5-HT2a & 5-HT2c (Homo sapiens) (P28223 whole entry, looked up, one chain of several): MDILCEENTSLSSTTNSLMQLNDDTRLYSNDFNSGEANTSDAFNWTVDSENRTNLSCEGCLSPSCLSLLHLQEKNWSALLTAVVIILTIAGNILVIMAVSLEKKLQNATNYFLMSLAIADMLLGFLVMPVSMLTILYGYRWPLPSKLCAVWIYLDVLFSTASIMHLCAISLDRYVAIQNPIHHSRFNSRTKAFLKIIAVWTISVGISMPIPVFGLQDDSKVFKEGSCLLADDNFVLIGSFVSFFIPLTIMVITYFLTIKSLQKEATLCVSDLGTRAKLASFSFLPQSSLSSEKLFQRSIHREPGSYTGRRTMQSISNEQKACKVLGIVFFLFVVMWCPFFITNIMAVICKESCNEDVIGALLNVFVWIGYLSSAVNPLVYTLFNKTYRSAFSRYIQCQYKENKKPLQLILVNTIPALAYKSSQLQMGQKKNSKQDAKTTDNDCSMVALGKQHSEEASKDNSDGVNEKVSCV

Chain of 5-hydroxytryptamine receptor 7 (P34969 whole entry): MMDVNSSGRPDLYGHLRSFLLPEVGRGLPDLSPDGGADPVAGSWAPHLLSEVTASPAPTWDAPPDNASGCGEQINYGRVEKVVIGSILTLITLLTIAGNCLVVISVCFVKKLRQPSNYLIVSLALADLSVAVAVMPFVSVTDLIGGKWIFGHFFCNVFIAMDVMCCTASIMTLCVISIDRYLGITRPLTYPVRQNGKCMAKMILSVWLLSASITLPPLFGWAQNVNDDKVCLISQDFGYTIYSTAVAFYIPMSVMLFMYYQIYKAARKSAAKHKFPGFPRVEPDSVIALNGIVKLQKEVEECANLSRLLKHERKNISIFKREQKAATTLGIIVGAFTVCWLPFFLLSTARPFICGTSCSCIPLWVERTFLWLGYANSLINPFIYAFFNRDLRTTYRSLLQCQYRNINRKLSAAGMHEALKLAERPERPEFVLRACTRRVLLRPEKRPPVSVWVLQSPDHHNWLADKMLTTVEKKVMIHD
Chain of 5-hydroxytryptamine receptor 2A (P28223 whole entry): as the sequence (P28223 whole entry, looked up, one chain of several) above

SMILES	pIC50 [1]	pIC50 [2]	pIC50 [3]	Ratio IC50 [4]	Ratio IC50 [5]
COc1ccc(S(=O)(=O)N(CCCN2CCN(c3cccc(C(F)(F)F)c3)CC2)CC2CCCCC2)cc1	6.17	7.48	7.71		
O=S(=O)(c1ccc2ccccc2c1)N(CCCN1CCN(c2cccc(C(F)(F)F)c2)CC1)CC1CCCCC1	6.05	7.18	7.88		
O=S(=O)(c1ccc(F)cc1)N(CCCN1CCN(c2ccccc2)CC1)CC1CCCCC1	6.96	6.53	7.88		
O=S(=O)(c1cccc2ccccc12)N(CCCN1CCN(c2ccccc2)CC1)CC1CCCCC1	6.71	7.29	8.59		
O=S(=O)(c1cccc2cccnc12)N(CCCN1CCN(c2ccc(Cl)c(Cl)c2)CC1)CC1CCCCC1	5.64	7.18	8.11		
O=S(=O)(c1cccc2cccnc12)N(CCCN1CCN(c2ccc(F)cc2)CC1)CC1CCCCC1	6.35	6.87	8.29		
O=S(=O)(c1cccc2ccccc12)N(CCCN1CCN(c2ccccc2)CC1)CC1CC1	6.82	5.84	6.77		
O=S(=O)(c1ccc2ccccc2c1)N(CCCN1CCN(c2ccccc2)CC1)CC1CCCCC1	5.91	7.19	9.15	1500	100
O=S(=O)(c1ccc2ccccc2c1)N(CCCN1CCN(c2ccc(F)cc2)CC1)CC1CCCCC1	5.82	7.62	9.30	3000	50
COc1ccc(S(=O)(=O)N(CCCN2CCN(c3ccccc3)CC2)CC2CC2)cc1	6.92	6.16	6.87		
COc1ccc(S(=O)(=O)N(CCCN2CCN(c3ccccc3)CC2)CC2CCCCC2)cc1	6.25	7.10	8.03		
O=[N+]([O-])c1ccc(S(=O)(=O)N(CCCN2CCN(c3ccccc3)CC2)CC2CC2)cc1	6.30	5.71	6.74		
O=S(=O)(c1cccc2cccnc12)N(CCCN1CCN(c2ccccc2)CC1)CC1CC1	6.13	5.67	6.53		
CC(CCN1CCN(c2ccc(F)cc2)CC1)NS(=O)(=O)c1ccc2ccccc2c1 (centres undefined)	6.28	7.05	8.21	85	15
COc1ccccc1N1CCN(CCCN(CC2CCCCC2)S(=O)(=O)c2ccc3ccccc3c2)CC1	6.30	7.15	7.94		
O=S(=O)(c1ccc2ccccc2c1)N(CCCN1CCN(c2ccccc2)CC1)CC1CC1	6.93	6.32	7.44		
O=S(=O)(c1ccc2ccccc2c1)N(CCCN1CCN(c2cccc(C(F)(F)F)c2)CC1)CC1CC1	6.47	6.52	6.66		
COc1ccc(S(=O)(=O)N(CCCN2CCN(c3ccccc3OC)CC2)CC2CC2)cc1	6.50	5.70	5.66		
COc1ccc(S(=O)(=O)N(CCCN2CCN(c3ccc(F)cc3)CC2)CC2CCCCC2)cc1	6.01	7.40	8.47		

SMILES	pIC50 [1]	pIC50 [2]	pIC50 [3]	Ratio IC50 [4]	Ratio IC50 [5]
O=S(=O)(c1ccc2ccccc2c1)N(CCCN1CCN(c2ccc(F)cc2)CC1)CC1CC1	7.30	6.46	7.29		
COc1ccc(S(=O)(=O)N(CCCN2CCN(c3ccc(F)cc3)CC2)CC2CC2)cc1	7.03	6.14	7.14		
O=S(=O)(c1ccc(C(F)(F)F)cc1)N(CCCN1CCN(c2ccccc2)CC1)CC1CCCCC1	6.34	6.81	8.15		
COc1ccccc1N1CCN(CCCN(CC2CCCCC2)S(=O)(=O)c2cccc3cccnc23)CC1	7.62	6.93	7.22		
O=S(=O)(c1ccc(C(F)(F)F)cc1)N(CCCN1CCN(c2ccccc2)CC1)CC1CC1	6.48	6.25	7.15		
CC(CCN1CCN(c2cccc(C(F)(F)F)c2)CC1)NS(=O)(=O)c1ccc2ccccc2c1 (centres undefined)	6.44	6.03	6.74		
CC(CCN1CCN(c2ccccc2)CC1)NS(=O)(=O)c1ccc2ccccc2c1 (centres undefined)	6.18	6.70	7.90	50	16
O=S(=O)(c1cccc2cccnc12)N(CCCN1CCN(c2cccc(C(F)(F)F)c2)CC1)CC1CCCCC1	6.80	7.41	7.54		
COc1ccc(S(=O)(=O)N(CCCN2CCN(c3cccc(C(F)(F)F)c3)CC2)CC2CC2)cc1	6.91	5.99	6.14		
COc1ccccc1N1CCN(CCCN(CC2CC2)S(=O)(=O)c2cccc3cccnc23)CC1	7.91	5.08	6.25		
O=S(=O)(c1ccc(F)cc1)N(CCCN1CCN(c2ccccc2)CC1)CC1CC1	6.83	5.70	6.85		
COc1ccc(S(=O)(=O)N(CCCN2CCN(c3ccccc3OC)CC2)CC2CCCCC2)cc1	6.76	6.70	7.79		
O=S(=O)(c1cccc2cccnc12)N(CCCN1CCN(c2cccc(C(F)(F)F)c2)CC1)CC1CC1	8.20	6.16	7.12		
O=[N+]([O-])c1ccc(S(=O)(=O)N(CCCN2CCN(c3ccccc3)CC2)CC2CCCCC2)cc1	7.06	7.34	8.38		
O=S(=O)(c1cccc2cccnc12)N(CCCN1CCN(c2ccccc2)CC1)CC1CCCCC1	6.38	6.07	7.46		
O=S(=O)(c1cccc2cccnc12)N(CCCN1CCN(c2ccc(F)cc2)CC1)CC1CC1	7.45	5.32	8.08		
COc1ccccc1N1CCN(CCCN(CC2CC2)S(=O)(=O)c2ccc3ccccc3c2)CC1	6.73	6.26	7.07		
COc1ccccc1N1CCN(CCC(C)NS(=O)(=O)c2ccc3ccccc3c2)CC1 (centres undefined)	6.50	6.27	6.18		
